{"source": "ChEMBL document CHEMBL1125797", "about": "“Synthesis, characterization and myocardial uptake of cationic bis(arene)technetium(I) complexes” (J Med Chem, 1991)", "key": {"Homo sapiens": {"species_on_record": "Homo sapiens", "assay": "The compound was tested for the plasma binding in human", "assay_type": "functional", "summary_of_the_method": "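Fresh heparinized human plasma (1.0 mL, obtained daily) was spiked with 0.02 mL test solution and incubated about 15 min. Duplicate samples went through saline-equilibrated Sephadex G-25 desalting columns by centrifugation. Eluate and gel were γ-counted for 1 min or to 1% σ error. % bound = net cpm eluate / net cpm (eluate + gel) × 100.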"}, "Rattus norvegicus": {"species_on_record": "Rattus norvegicus", "assay": "The compound was tested for the plasma binding in rat", "assay_type": "functional", "summary_of_the_method": "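Plasma protein binding was measured in rat plasma samples collected during the rat biodistribution studies, after tail vein injection of the 99mTc complex in saline (~25 μCi/kg).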"}}, "data": [{"substance": "Bis(m-xylene)technetium", "values": [{"measurement": "PPB", "setting": "Homo sapiens", "value": 11, "unit": "%"}, {"measurement": "PPB", "setting": "Rattus norvegicus", "value": 12, "unit": "%"}]}]}
